An excerpt weighted towards active compounds, which were near 4.4% of everything screened.
MsrA inh: bovine MsrA inhibition | AID 651718 | 0.75% of 360,000 active | purified bovine MsrA, absorbance read-out | inhibition, % at 15.5 µM
HTR2A ag: activates the mouse 5-HT2A serotonin receptor; 0.66% of 360,000 active; P35363; activation, % at 7.6 µM; CHO-K1 mHTR2A beta-arrestin complementation, luminescence; percent of 30 µM serotonin response;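 active means activation above a run cutoff, the mean activation of all tested compounds plus 3 SD, cut at about 14% in these data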
Target sequence (P35363 whole entry, looked up): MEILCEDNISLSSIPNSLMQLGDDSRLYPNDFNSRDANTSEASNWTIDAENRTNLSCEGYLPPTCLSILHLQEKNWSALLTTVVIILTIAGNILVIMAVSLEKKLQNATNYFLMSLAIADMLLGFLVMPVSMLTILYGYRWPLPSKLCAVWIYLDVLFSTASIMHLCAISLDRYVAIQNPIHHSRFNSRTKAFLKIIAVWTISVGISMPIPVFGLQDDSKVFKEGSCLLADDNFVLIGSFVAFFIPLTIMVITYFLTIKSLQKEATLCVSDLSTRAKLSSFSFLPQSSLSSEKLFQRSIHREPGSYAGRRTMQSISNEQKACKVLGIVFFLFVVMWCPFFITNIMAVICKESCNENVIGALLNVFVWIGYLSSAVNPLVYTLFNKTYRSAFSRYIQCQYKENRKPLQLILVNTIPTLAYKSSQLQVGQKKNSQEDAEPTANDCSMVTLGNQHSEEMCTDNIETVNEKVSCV
MsrA act: bovine methionine sulfoxide reductase A activation. purified bovine MsrA, absorbance read-out. 0.3% of 360,000 active. activation, % at 10.6 µM; in the data active means activation above about 7.5%
AI-2 QS modul: modulates the Vibrio harveyi AI-2 quorum sensing system; activity change, % at 7.5 µM; Vibrio harveyi JMH597 AI-2 luminescence/OD600 ratio, 9 h; hits give low values; strain lacks LuxN and CqsS sensors; 0 = neutral-control median; 0.4% of 300,000 active; in the data active means activity change below about -75%, passing the limit was not always enough;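 further: luminescence divided by OD600 gain over 9 h not by final OD600 alone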
TbMetRS inhib: blocks T. brucei methionyl-tRNA synthetase activity; AID 624268; purified T. brucei MetRS, ATP depletion, Kinase-Glo luminescence; inhibition, % at 11.9 µM; 0.4% of 360,000 active;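 active means inhibition above a per-plate cutoff of the control wells' mean inhibition plus 3 SD, cut at about 5.5% in these data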
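Dosing: 11.9 µM compound single dose, 0.9% DMSO; Assay system: purified T. brucei MetRS enzyme; Measured by: Kinase-Glo luciferase luminescence reporting remaining unconsumed ATP; Schedule: 15 min plus 2 h at 25 °C.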
AHR act: activates the human aryl hydrocarbon receptor. AID 2796. AHR-responsive luciferase reporter cells, luminescence. activation, % at 5 µM. P35869. 2.5% of 320,000 active; in the data active means activation above about 47%
MsrA act confirm: bovine methionine sulfoxide reductase A activation confirmed; activation, % at 10.6 µM; purified bovine MsrA, absorbance read-out; shares compounds with MsrA act; 12% of 1,000 active; in the data active means activation above about 4%;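 further: enzyme coupled to thioredoxin and thioredoxin reductase with NADPH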
OPRM1 ag: counter-screen for mouse HTR2A agonists: human mu opioid receptor agonists; shares compounds with HTR2A ag; U2OS OPRM1 beta-arrestin PathHunter, luminescence; DMSO 0%, DAMGO 9.3 µM 100%; activation, % at 9.3 µM; 5.3% of 2,300 active; AID 624380;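 active means mean activation above the mean of DMSO-only wells plus 3 SD, cut at about 0.5% in these data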
m5-HT2A ag conf: mouse HTR2A agonism confirmed; shares compounds with HTR2A ag; CHO-K1 PathHunter beta-arrestin recruitment, luminescence; DMSO 0%, 30 µM serotonin 100%; activation, % at 7.6 µM; 19% of 2,300 active;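 active means mean activation across triplicates above the hit threshold derived in the original primary screen, cut at about 15% in these data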
MsrA inh confirm: confirmation of bovine MsrA inhibitors; purified bovine MsrA, absorbance read-out; shares compounds with MsrA inh; AID 651822; 41% of 2,300 active; inhibition, % at 15.5 µM;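 further: coupled to thioredoxin reductase with NADPH and selenocystamine and DMSO as substrate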
Numbers stand for hits; . = inactive; / = no result shown. Unless noted, no stated cut-off is given here; in the data, active means inhibition above about 4.5%; inactive means the rest.

SMILES	MsrA inh	HTR2A ag	MsrA act	AI-2 QS modul	TbMetRS inhib	AHR act	OPRM1 ag	m5-HT2A ag conf	others
COc1ccc2c(c1OC)C(=O)N(c1ccc(OCc3ccccc3)cc1)C2=O	.	.	.	.	.	.	/	/
C#CCOCCOCCOCCNc1nc(OC)nc(N2CCN(C(=O)[C@H](CCC(=O)O)n3cc(C(N)CO)nn3)CC2)n1 (some centres undefined)	.	.	.	/	.	.	/	/
O=C(c1ccccc1)c1coc2c1C(=O)c1ccccc1C2=O	19	.	8.2	.	.	.	/	/	MsrA act confirm=16;MsrA inh confirm=26
CC(=O)c1ccc(NC(=O)c2onc(C)c2Cl)cc1	.	.	.	.	.	.	/	/
Cc1ccc(S(=O)(=O)N2CCC(C(=O)NCCN3CCOCC3)CC2)cc1	.	.	.	/	.	/	/	/
O=C(Nc1ncc2c(n1)-c1ccccc1OC2)c1cccc([N+](=O)[O-])c1	.	.	.	.	.	.	/	/
COc1ccc(/C=C/C(=O)Nc2ccc3c(c2)CCC3)cc1OC	.	.	.	.	.	.	/	/
COc1cc2[nH]c(C)c(-c3ccccc3)c(=O)c2cc1Cl	.	25.3	.	/	.	/	.	14.4
CSc1ccc(/C=C2\CCn3c2nc2cc(C(=O)O)ccc2c3=O)cc1	5.0	.	10	.	.	.	/	/	MsrA act confirm=.;MsrA inh confirm=4.8
O=C1C(Cl)=C(Nc2ccc3cn[nH]c3c2)C(=O)c2ccccc21	17	.	26	.	.	70	/	/	MsrA act confirm=15;MsrA inh confirm=10
O=C1CCC(C(=O)OCC(=O)N2N=C3/C(=C\c4ccccc4)CCCC3C2c2ccccc2)N1 (centres undefined)	.	.	.	/	.	/	/	/
COc1cccc(-c2nc(NCC3CCCO3)c3ccccc3n2)c1O (centres undefined)	.	32	.	.	.	.	.	15
c1ccc(COc2ccc(Nc3ncnc4nc[nH]c34)cc2)cc1	.	17	.	.	.	.	.	.
O=C1c2ccccc2C(=O)c2cc(S(=O)(=O)Nc3ccccc3)ccc21	29	.	10.0	.	.	.	/	/	MsrA act confirm=5.8;MsrA inh confirm=31
COc1ccc(CN2CCN(c3ncccn3)CC2)c(C)c1C	.	33.5	.	.	.	.	.	130.5
CN1CC[C@@H]2CN(S(=O)(=O)c3ccccc3)[C@H](c3ccccc3Br)C[C@@H]21	.	/	/	/	/	/	/	/
Cc1c(-c2ccccc2)cnc2c(C)cccc12	.	.	.	.	.	.	/	/
COCCNC(=O)C1(C)CCCN(C(=O)c2cccc(C(F)(F)F)c2)C1 (centres undefined)	.	.	.	/	.	/	/	/
O=C(Nc1ccc(C(=O)O)cc1)/C(=C\c1ccccc1)NC(=O)c1ccccc1	.	17.6	.	.	.	.	.	.
CSc1ccccc1OCc1cc(C(=O)N2CCC[C@H]2C(N)=O)no1	.	14.9	.	.	.	.	.	.
CC(C)Cc1nnc(NC(=O)C2CCCC2)s1	.	.	.	.	.	.	/	/
CC(=O)Nc1ccc(Cl)cc1C(=O)c1ccc[nH]1	.	.	.	/	.	/	/	/
CC(NC(=O)CN1C(=O)NC2(CCCC2)C1=O)c1ccc(Cl)cc1Cl (centres undefined)	.	.	.	/	.	.	/	/
O=C(CN1C(=O)C2CC=CCC2C1=O)Nc1nc2ccccc2s1 (centres undefined)	.	16	.	.	.	.	.	.
CCOc1cc(N2CCOCC2)c(OCC)cc1NC(=O)CN1C(=O)NC(CC)(c2ccc(F)cc2)C1=O (centres undefined)	.	15	.	/	.	/	.	.
SMILES	MsrA inh	HTR2A ag	MsrA act	AI-2 QS modul	TbMetRS inhib	AHR act	OPRM1 ag	m5-HT2A ag conf	others
COc1ccc(OC)c(NC(=O)c2sc3ncnc(N4CCN(c5ccccn5)CC4)c3c2C)c1	/	.	.	.	.	.	/	/
O=C(c1cnn(C(=O)COc2ccc(Cl)cc2)c1)c1ccccc1O	.	.	.	.	.	.	/	/
O=C(N[C@H](C(=O)N1CCC[C@H]1C(=O)NC1CCCC1)c1ccccc1)c1ccc(Cl)c(Cl)c1	.	/	/	/	/	/	/	/
N#Cc1cc(Sc2ccccn2)c([N+](=O)[O-])cc1C#N	.	17	.	.	.	.	.	.
CCOc1ncccc1C(=O)Nc1nnc(C)s1	.	.	.	.	.	.	/	/
CCCCOc1ccc(S(=O)(=O)NC(=O)C2(C)CCN2C(=O)CCc2ccccc2)cc1 (centres undefined)	.	16.5	.	/	.	/	.	.
COc1ccc(CNC(=O)c2c(C)oc3c2C(=O)c2ccccc2C3=O)cc1	7.6	.	7.9	.	.	.	/	/	MsrA act confirm=8.0;MsrA inh confirm=9.0
N#C/C(=C/C1=C(N2CCOCC2)C(=C/c2ccc(Cl)cc2)/CC1)C(=O)Nc1ccccc1F	.	.	.	/	.	/	/	/
COc1cccc(-c2nc(NC(C)C)c3ccccc3n2)c1O	.	46	.	.	.	.	.	48
COc1cc(C=c2c3ccccc3n3c2cc(-c2ccccc2)[n+]3C)cc(OC)c1OC	12	.	18	/	.	/	/	/	MsrA act confirm=9.9;MsrA inh confirm=.
CN(Cc1ccccc1)C(=O)c1ccccc1N(C)S(=O)(=O)c1ccccc1	.	.	.	/	.	/	/	/
CC(C)C(=O)N1CCCC1(C)C(=O)Nc1ccc(-n2cncn2)cc1 (centres undefined)	.	.	.	/	.	/	/	/
COc1ccc(/C=N/NC(=O)CCc2nc3ccccc3[nH]2)cc1	.	16.4	.	.	.	.	.	.
CCN(CC)C(=O)[C@H]1C[C@H](CC(=O)NCCC2=CCCCC2)C(=O)N2CCc3c([nH]c4cc(CCC(=O)N(C)C)ccc34)[C@]12C	.	.	.	/	.	/	/	/
CCc1n[nH]c2c1/C(=N\O)CC(C)(C)C2	.	.	.	.	.	.	/	/
C[C@@H]1CN([C@@H](C)CO)C(=O)CCCn2cc(nn2)CO[C@H]1CN(C)S(C)(=O)=O	.	/	/	/	/	/	/	/
COC(=O)Cc1c(C)c2ccc(OCC(=O)N3CCCC(C)C3)c(C)c2oc1=O (centres undefined)	.	15	.	.	.	.	.	.
Cc1cc(C)cc(-n2c(C)cc(/C=C3\C(=N)N4N=C(CC(C)C)SC4=NC3=O)c2C)c1	.	18	.	.	.	.	.	.
Cc1noc(C)c1CN1C(=O)c2cccc([N+](=O)[O-])c2C1=O	.	14.4	.	.	.	.	.	.
